According to ChEMBL document CHEMBL1144498, “A two stage click-based library of protein tyrosine phosphatase inhibitors” (Bioorg Med Chem, 2007):
pIC50: −log10 of the molar value.

Experiments:
Yersinia pestis [1] = experiment: Inhibition of Yersinia pestis protein tyrosine phosphatase at 10 uM
Method in brief: (§1)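 Single-concentration percent inhibition screen with p-NPP substrate, 2.9 mM for Yersinia PTP and 2.0 mM for PTP1B. Buffer was 50 mM 3,3-dimethylglutarate pH 7.0 with 1 mM EDTA, 50 mM NaCl and 10% DMSO, at room temperature. Initial hydrolysis rates were read at 405 nm from 10 to 130 s.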

[2] = Inhibition of Yersinia pestis protein tyrosine phosphatase
Method in brief: (§2)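 p-NPP hydrolysis at room temperature in 50 mM 3,3-dimethylglutarate pH 7.0, 1 mM EDTA, 50 mM NaCl, 10% DMSO. Substrate was held at Km: Yersinia PTP 2.9, PTP1B 2.0, TCPTP 2.1, CD45 7.0 mM. Initial rates came from absorbance at 405 nm, 10–130 s after mixing. IC50 was obtained by Dixon analysis.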

[3] = Inhibition of Yersinia pestis protein tyrosine phosphatase 1B; method in brief: as §2
[4] = Inhibition of Yersinia pestis Protein tyrosine phosphatase TC; method in brief: as §2
[5] = Inhibition of Yersinia pestis protein tyrosine phosphatase CD45; method in brief: as §2
Yersinia pestis [6] = experiment: Inhibition of Yersinia pestis protein tyrosine phosphatase at 100 uM; method in brief: as §1

O=C(O)C(=O)c1ccc(-n2cc(C(=O)N[C@@H](Cc3c[nH]c4ccccc34)Cn3cc(-c4cccc(-c5cn(C[C@H](Cc6c[nH]c7ccccc67)NC(=O)c6cn(-c7ccc(C(=O)C(=O)O)cc7)nn6)nn5)c4)nn3)nn2)cc1
inhibition (Yersinia pestis [1]): > 60% | pIC50 [2]: 5.89 | pIC50 [3]: 5.39 | pIC50 [4]: 5.74 | pIC50 [5]: 5.07

C#CC(=O)N[C@H](CO)Cc1c[nH]c2ccccc12
inhibition (Yersinia pestis [6]): > 60%

O=C(O)C(=O)c1ccc(-n2cc(-c3cccc(-c4cn(-c5ccc(C(=O)C(=O)O)cc5)nn4)c3)nn2)cc1
pIC50 [2]: 4.60 | pIC50 [3]: 4.11

Cc1ccc(S(=O)(=O)c2cn(C[C@H](Cc3c[nH]c4ccccc34)NC(=O)c3cn(-c4ccc(C(=O)C(=O)O)cc4)nn3)nn2)cc1
inhibition (Yersinia pestis [1]): > 60% | pIC50 [2]: 5.68 | pIC50 [3]: 5.13 | pIC50 [4]: 5.59 | pIC50 [5]: 4.80

C#Cc1cccc(C#C)c1
inhibition (Yersinia pestis [6]): > 60%

O=C(O)C(=O)c1ccc(-n2cc(C(=O)N[C@@H](Cc3c[nH]c4ccccc34)Cn3cc(-c4ccc(-c5cn(C[C@H](Cc6c[nH]c7ccccc67)NC(=O)c6cn(-c7ccc(C(=O)C(=O)O)cc7)nn6)nn5)cc4)nn3)nn2)cc1
inhibition (Yersinia pestis [1]): > 60% | pIC50 [2]: 6.26 | pIC50 [3]: 5.68 | pIC50 [4]: 6.15 | pIC50 [5]: 5.08

COc1ccc2cc(-c3cn(C[C@H](Cc4c[nH]c5ccccc45)NC(=O)c4cn(-c5ccc(C(=O)C(=O)O)cc5)nn4)nn3)ccc2c1
inhibition (Yersinia pestis [1]): > 60% | pIC50 [2]: 5.68 | pIC50 [3]: 5.24 | pIC50 [4]: 5.59 | pIC50 [5]: 4.77

O=C(O)C(=O)c1ccc(-n2cc(C(=O)N[C@H](CO)Cc3c[nH]c4ccccc34)nn2)cc1
pIC50 [2]: 4.24 | pIC50 [3]: 3.30

O=C(O)C(=O)c1ccc(-n2cc(-c3ccc(-c4ccccc4)cc3)nn2)cc1
pIC50 [2]: 4.35 | pIC50 [3]: 4.08

C#Cc1ccc(C#C)cc1
inhibition (Yersinia pestis [6]): > 60%

C#Cc1ccc(-c2ccccc2)cc1
inhibition (Yersinia pestis [6]): > 60%
